# Columns and labels:
# SNB-19 = assay: Growth inhibition of human SNB19 cells at 10 uM after 48 hrs by SRB assay relative to control; format: functional; conditions: SNB-19, 48 h, read-out: GI
# Method in brief: (§1)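 NCI screen against its human cancer cell line panel by the standard NCI protocol, SRB protein stain. Single dose of 10 μM. Percent growth inhibition versus control; values above 100% mean the cell population fell below the starting number. Each value is the mean of duplicates.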
# UACC-62 = assay: Growth inhibition of human UACC62 cells at 10 uM after 48 hrs by SRB assay relative to control; format: functional; conditions: UACC-62, 48 h, read-out: GI; method in brief: as §1
# Malme-3M = assay: Growth inhibition of human MALME-3M cells at 10 uM after 48 hrs by SRB assay relative to control; format: functional; conditions: read-out: GI
# Method in brief: (§2)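 Screened at the National Cancer Institute by the standard NCI protocol using the sulforhodamine B assay, which measures cellular protein. Single dose of 10 µM. Result is percent growth inhibition; values above 100% mean cell number fell below the initial population. Values are the average of duplicates.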
# A549 = assay: Growth inhibition of human A549 cells at 10 uM after 48 hrs by SRB assay relative to control; format: functional; conditions: A549, 48 h, read-out: GI; method in brief: as §2
# NCI-H226 = assay: Growth inhibition of human NCI-H226 cells at 10 uM after 48 hrs by SRB assay relative to control; format: functional; conditions: NCI-H226, 48 h, read-out: GI; method in brief: as §2
# HCT-116 = assay: Growth inhibition of human HCT116 cells at 10 uM after 48 hrs by SRB assay relative to control; format: functional; conditions: HCT-116, 48 h, read-out: GI; method in brief: as §2
# 786-0 = assay: Growth inhibition of human 786-0 cells at 10 uM after 48 hrs by SRB assay relative to control; format: functional; conditions: 786-0, 48 h, read-out: GI; method in brief: as §2
# [1] = Cytotoxicity against human IOSE-80PC cells after 48 hrs by MTT assay; format: cell-based
# Method in brief: (§3)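 Normal human lung epithelial L132 and ovarian epithelial IOSE-80PC cells were tested by MTT viability assay, and IC50 was determined.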
# SF-268 = assay: Growth inhibition of human SF268 cells at 10 uM after 48 hrs by SRB assay relative to control; format: functional; conditions: SF-268, 48 h, read-out: GI; method in brief: as §2
# HOP-62 = assay: Growth inhibition of human HOP62 cells at 10 uM after 48 hrs by SRB assay relative to control; format: functional; conditions: HOP-62, 48 h, read-out: GI; method in brief: as §2
# HT-29 = assay: Growth inhibition of human HT-29 cells at 10 uM after 48 hrs by SRB assay relative to control; format: functional; conditions: HT-29, 48 h, read-out: GI; method in brief: as §2
# MDA-MB-435 = assay: Growth inhibition of human MDA-MB-435 cells at 10 uM after 48 hrs by SRB assay relative to control; format: functional; conditions: MDA-MB-435, 48 h, read-out: GI; method in brief: as §2
# COLO 205 = assay: Growth inhibition of human COLO205 cells at 10 uM after 48 hrs by SRB assay relative to control; format: functional; conditions: COLO 205, 48 h, read-out: GI; method in brief: as §2
# L132 = assay: Cytotoxicity against human L-132 cells after 48 hrs by MTT assay; format: cell-based; conditions: L132, 48 h; method in brief: as §3
# KM12 = assay: Growth inhibition of human KM12 cells at 10 uM after 48 hrs by SRB assay relative to control; format: functional; conditions: KM12, 48 h, read-out: GI; method in brief: as §2
# UO-31 = assay: Growth inhibition of human UO31 cells at 10 uM after 48 hrs by SRB assay relative to control; format: functional; conditions: UO-31, 48 h, read-out: GI; method in brief: as §1
# SN12C = assay: Growth inhibition of human SN12C cells at 10 uM after 48 hrs by SRB assay relative to control; format: functional; conditions: read-out: GI; method in brief: as §2
# OVCAR-8 = assay: Growth inhibition of human OVCAR8 cells at 10 uM after 48 hrs by SRB assay relative to control; format: functional; conditions: OVCAR-8, 48 h, read-out: GI; method in brief: as §2
# HCT-15 = assay: Growth inhibition of human HCT15 cells at 10 uM after 48 hrs by SRB assay relative to control; format: functional; conditions: HCT-15, 48 h, read-out: GI; method in brief: as §2
# NCI-H460 = assay: Growth inhibition of human NCI-H460 cells at 10 uM after 48 hrs by SRB assay relative to control; format: functional; conditions: NCI-H460, 48 h, read-out: GI; method in brief: as §2
# NCI-H322M = assay: Growth inhibition of human NCI-H322M cells at 10 uM after 48 hrs by SRB assay relative to control; format: functional; conditions: read-out: GI; method in brief: as §2
# TK-10 = assay: Growth inhibition of human TK10 cells at 10 uM after 48 hrs by SRB assay relative to control; format: functional; conditions: TK-10, 48 h, read-out: GI; method in brief: as §1
# ACHN = assay: Growth inhibition of human ACHN cells at 10 uM after 48 hrs by SRB assay relative to control; format: functional; conditions: read-out: GI; method in brief: as §2
SMILES,inhibition of growth at 10 µM (SNB-19) [%],inhibition of growth at 10 µM (UACC-62) [%],inhibition of growth at 10 µM (Malme-3M) [%],inhibition of growth at 10 µM (A549) [%],inhibition of growth at 10 µM (NCI-H226) [%],inhibition of growth at 10 µM (HCT-116) [%],inhibition of growth at 10 µM (786-0) [%],IC50 [1] [µM],inhibition of growth at 10 µM (SF-268) [%],inhibition of growth at 10 µM (HOP-62) [%],inhibition of growth at 10 µM (HT-29) [%],inhibition of growth at 10 µM (MDA-MB-435) [%],IC50 (L132) [µM],inhibition of growth at 10 µM (KM12) [%],inhibition of growth at 10 µM (UO-31) [%],inhibition of growth at 10 µM (SN12C) [%],inhibition of growth at 10 µM (OVCAR-8) [%],inhibition of growth at 10 µM (HCT-15) [%],inhibition of growth at 10 µM (NCI-H322M) [%],inhibition of growth at 10 µM (TK-10) [%],further results
COc1cc(NC(=O)c2cccc(-c3cc(=O)c4c(O)c(OC)c(OC)cc4o3)c2)cc(OC)c1OC,50,50.6,49,59.5,92.3,55.2,33.7,> 100,38.1,88.3,37.2,34.6,> 100,46.1,65.7,37,76.9,40.1,25.6,25.2,inhibition of growth at 10 µM (COLO 205): 32.3%; inhibition of growth at 10 µM (NCI-H460): 46.2%; inhibition of growth at 10 µM (ACHN): 83.7%
COc1ccccc1C(=O)Nc1cccc(-c2cc(=O)c3c(OC)c(OC)c(OC)cc3o2)c1,63.8,56.9,34.5,51.8,41.6,63.3,54.7,> 100,45.5,42.2,75.4,56.5,> 100,61.6,84.8,59,61.3,58.5,56.4,46.6,inhibition of growth at 10 µM (ACHN): 57%

# From ChEMBL document CHEMBL4325889, “Natural products hybrids: 3,5,4'-Trimethoxystilbene-5,6,7-trimethoxyflavone chimeric analogs as potential cytotoxic agents against diverse human cancer cells” (Eur J Med Chem, 2019)
